Data from paper PMC2745822 (The Journal of pharmacology and experimental therapeutics, 2008).
Values joined by “and” are separate entries in the source; they are usually repeats but may differ in a detail not shown here. Equal entries are not always repeated. Where two headings read alike, the source gives them in different places.

Assays:
[1] = Formulation into homogeneous dosing solution; type: physicochemical; settings: vehicles acceptable for in vivo studies
Method in brief: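 Test compound was jet-milled to uniform nanoparticles before vehicle formulation. It was then dissolved at 56.6 mg/ml in 10% Tween 80 in double-deionized water, with pH adjusted to about 7.0 using 1 N NaOH. The mixture was sonicated until a uniform homogeneous solution formed, for intraperitoneal dosing.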

rM4 receptor [2] = biological target: T1, rM4 receptor (Rattus norvegicus, UniProt P08485); assay: [3H]NMS equilibrium radioligand binding, membranes from rM4-expressing CHO cells; settings: 0.1 nM [3H]NMS; concentrations up to 30 µM
T1 sequence (P08485 1-478): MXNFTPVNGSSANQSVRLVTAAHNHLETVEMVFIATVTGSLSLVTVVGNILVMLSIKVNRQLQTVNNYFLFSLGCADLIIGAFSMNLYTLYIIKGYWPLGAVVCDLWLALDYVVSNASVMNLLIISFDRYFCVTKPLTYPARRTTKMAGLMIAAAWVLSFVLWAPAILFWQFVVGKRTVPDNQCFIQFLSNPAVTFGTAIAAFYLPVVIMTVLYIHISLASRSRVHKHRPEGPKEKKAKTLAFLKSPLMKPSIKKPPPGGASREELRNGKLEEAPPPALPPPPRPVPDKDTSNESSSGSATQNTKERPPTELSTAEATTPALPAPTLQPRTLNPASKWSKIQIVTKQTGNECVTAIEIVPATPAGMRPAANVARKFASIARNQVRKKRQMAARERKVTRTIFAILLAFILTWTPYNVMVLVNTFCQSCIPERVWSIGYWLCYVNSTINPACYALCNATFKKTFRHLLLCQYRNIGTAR

[3] = Brain and plasma exposure pharmacokinetic profiling; type: in vivo, rat; settings: male rats, 56.6 mg/kg i.p.; mean ± S.E.M., n = 3
Method in brief: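 Male Sprague-Dawley rats (225–250 g), fasted overnight. Test compound dissolved at 56.6 mg/ml in 10% Tween 80/water, pH ~7.0 (1 N NaOH), sonicated, and given at 56.6 mg/kg i.p. Brain and trunk plasma taken at 0.5, 1, 2 and 4 h, three rats per time point. Brain homogenized in acetonitrile/methanol and plasma precipitated with acidified acetonitrile, both with internal standard. Analyzed by positive-ESI LC-MS-MS, linear 50 ng/ml–100 µg/ml. AUC0-∞ by trapezoidal method.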

rat M4 mAChR [4] = biological target: T2, rat M4 mAChR (Rattus norvegicus, UniProt P08485); type: cell-based; settings: compound alone
T2 sequence (P08485 1-478): T1 sequence (P08485 1-478)

[5] = tested on: amphetamine-induced hyperlocomotion in rats; assay: Amphetamine-induced hyperlocomotion; type: in vivo, rat; settings: 56.6 mg/kg i.p., 30-min pretreatment; 1 mg/kg s.c. amphetamine; 60 min
[6] = tested on: panel of 68 discrete GPCRs, ion channels, transporters, and enzymes; assay: MDS Pharma LeadProfiling Screen radioligand binding panel; settings: 10 µM; for VU0152099 with the single exception of GABAA receptors
[7] = biological target: T3, human M4 muscarinic receptor (Homo sapiens, UniProt P08173); settings: in presence of compound
T3 sequence (P08173 1-479): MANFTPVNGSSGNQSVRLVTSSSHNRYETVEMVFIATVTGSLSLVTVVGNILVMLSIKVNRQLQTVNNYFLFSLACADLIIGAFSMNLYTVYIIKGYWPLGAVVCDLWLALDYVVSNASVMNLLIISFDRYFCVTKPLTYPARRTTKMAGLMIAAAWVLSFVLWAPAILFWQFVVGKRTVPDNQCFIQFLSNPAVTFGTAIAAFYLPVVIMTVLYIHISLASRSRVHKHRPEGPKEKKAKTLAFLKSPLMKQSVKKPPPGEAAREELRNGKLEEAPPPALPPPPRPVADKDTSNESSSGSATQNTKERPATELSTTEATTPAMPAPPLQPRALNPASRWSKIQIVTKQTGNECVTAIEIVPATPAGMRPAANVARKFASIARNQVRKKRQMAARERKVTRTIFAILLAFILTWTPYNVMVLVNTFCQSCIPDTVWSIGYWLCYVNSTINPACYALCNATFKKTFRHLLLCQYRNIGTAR

[8] = tested on: motor performance in rats; assay: Rotorod test; type: in vivo, rat; settings: 30, 56.6, or 100 mg/kg i.p., 30-min pretreatment
Method in brief: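 Rats got one 120-s training trial, then two 85-s trials about 10 min apart, on a 7.5-cm rod turning at a constant 20 rpm. They were pretreated i.p. for 30 min with vehicle or test compound (30, 56.6 or 100 mg/kg, salt form, 1.0 ml/kg in 10% Tween 80/water, pH ~7.0). Time on the rod was recorded, capped at 85 s. Analysis was one-way ANOVA with Dunnett's test versus vehicle.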

rM4 receptor [9] = biological target: T1, rM4 receptor; settings: ref Shirey et al., 2008; cited from earlier work
[10] = ref Shirey et al., 2008; cited from earlier work
rat M4 mAChR [11] = biological target: T2, rat M4 mAChR; settings: ref Shirey et al., 2008, cited from earlier work
other mAChR subtypes = settings: ref Shirey et al., 2008; cited from earlier work
[12] = ref Bodick et al., 1997; Shekhar et al., 2001, 2008; cited from earlier work
[13] = tested on: amphetamine-induced hyperlocomotion in rats; settings: ref Stanhope et al., 2001; cited from earlier work

## COc1ccc(CNC(=O)c2sc3nc(C)cc(C)c3c2N)cc1 [VU0152100, 3-amino-N-(4-methoxybenzyl)-4,6-dimethylthieno[2,3-b]pyridine carboxamide]
[1]
  formulation into homogeneous dosing solution: afforded homogeneous dosing solutions in multiple vehicles acceptable for in vivo studies
rM4 receptor [2]
  displacement of [3H]NMS: neither M4 PAM displaced
[3]
  Mean AUC (0-∞) brain: 5726.35 ± 694.68 ng·h/g
  Mean AUC(0-∞) plasma: 6570.35 ± 235.87 ng·h/mL
  t1/2 brain: 1.12 ± 0.01 h
  t1/2 plasma: 1.62 ± 0.69 h
Rat M4 mAChR [4]
  response in the absence of an ACh EC20 (agonist activity): neither VU0152099 nor VU0152100 elicited a response
[5]
  effect on amphetamine-induced hyperlocomotion: produced robust decreases in amphetamine-induced hyperlocomotion
[6]
  displacement of binding, all targets tested: less than 50%
[7]
  maximal response to ACh: approximately 130%
[8]
  effect on performance in the rotorod test: had no effect on performance in the rotorod test

## Cc1cc(C)c2c(N)c(C(=O)NCc3ccc(Cl)cc3)sc2n1 [VU10010, 3-amino-N-(4-chlorobenzyl)-4,6-dimethylthieno[2,3-b]pyridine-2-carboxamide]
[1]
  formulation into homogeneous dosing solution: unable to formulate VU10010 into a homogeneous solution in any acceptable vehicle
rM4 receptor [9]
  decrease in the ACh Ki: 14 fold
[10]
  log P: ~ 4.5 and 4.5
Rat M4 mAChR [11]; read-out: M4 EC50
  EC50: ~400 nM
Rat M4 mAChR [11]
  potentiation (-fold shift) of the M4 ACh CRC: 47 fold
Other mAChR subtypes
  activation of the other mAChR subtypes: causes no activation of the other mAChR subtypes

## CCCCCCOc1nsnc1C1=CCCN(C)C1 [xanomeline, 3-[3-hexyloxy-1,2,5-thiadiazo-4-yl]-1,2,5,6-tetrahydro-1-methylpyridine]
[12]
  clinical efficacy: demonstrated efficacy as both a cognition-enhancing agent and an antipsychotic agent
[13]
  effect on amphetamine-induced hyperlocomotion: reversal of amphetamine-induced hyperlocomotion in rats
